Assays:
Assay type in all cases: protein assay
[1] = substrate: OC[C@H]1O[C@H](O[C@H]2[C@@H](O)[C@H](O)[C@@H](CO)O[C@@H]2O)[C@@H](O)[C@@H](O)[C@@H]1O; test: Activity of Bacteroides thetaiotaomicron GH92 alpha-mannosidase GH92 alpha-mannosidase 4092 assessed as mannose release after 16 hrs by HPLC
Outline: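 Yeast mannan or ovalbumin (mostly high-mannose N-glycans) at 1 mg ml−1 was incubated with recombinant IMAC-purified enzyme from E. coli. The methods give enzyme at 2 μM and the table footnote gives 1 μM. Buffer was 100 mM sodium HEPES pH 7.0 with 1 mg ml−1 BSA and 2 mM CaCl2. Aliquots were taken at 1 and 16 h and boiled 10 min. Mannose was measured by HPLC and scored by signal: >500 nC +++, 200–500 ++, <200 +.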

[2] = substrate: O=[N+]([O-])c1ccc(O[C@H]2O[C@H](CO)[C@@H](O)[C@H](O)[C@@H]2O)cc1; test: (§1) Ratio of Kcat to Km for Bacteroides thetaiotaomicron GH92 alpha-mannosidase GH92 alpha-mannosidase 4092 assessed as mannose release after 16 hrs by HPLC
[3] = substrate: OC[C@H]1O[C@H](O[C@H]2[C@@H](O)[C@H](O)[C@@H](CO)O[C@@H]2O)[C@@H](O)[C@@H](O)[C@@H]1O; test: as §1
[4] = substrate: O=[N+]([O-])c1ccc(O[C@H]2O[C@H](CO)[C@@H](O)[C@H](O)[C@@H]2O)cc1; test: (§2) Activity of Bacteroides thetaiotaomicron GH92 alpha-mannosidase 3990 N601A mutant assessed as as mannose release after 16 hrs by HPLC relative to wild type enzyme
[5] = substrate: OC[C@H]1O[C@H](O[C@H]2[C@@H](O)[C@H](O)[C@@H](CO)O[C@@H]2O)[C@@H](O)[C@@H](O)[C@@H]1O; test: as §2
[6] = substrate: O=[N+]([O-])c1ccc(O[C@H]2O[C@H](CO)[C@@H](O)[C@H](O)[C@@H]2O)cc1; test: (§3) Ratio of Kcat to Km for Bacteroides thetaiotaomicron GH92 alpha-mannosidase 3990 N601A mutant assessed as as mannose release after 16 hrs by HPLC relative to wild type enzyme
[7] = substrate: O=[N+]([O-])c1ccc(O[C@H]2O[C@H](CO)[C@@H](O)[C@H](O)[C@@H]2O)c([N+](=O)[O-])c1; test: as §3
[8] = substrate: OC[C@H]1O[C@H](O[C@H]2[C@@H](O)[C@H](O)[C@@H](CO)O[C@@H]2O)[C@@H](O)[C@@H](O)[C@@H]1O; test: as §3

B1: Alpha-1,2-mannosidase (BT_4092) (Bacteroides thetaiotaomicron), Q8A0C9 (protein)
chain: MKKLVYLIIFFLYSTVMNAQLKDLVQYVNTLQGTDSNFGLSYGNTYPTTGMPYGMHMWSAQTGKNGDGFKYMYAVDKIRAFSQSHQCSPWVSDYAVYSFMPMVGELVVNQDARATKFSHDNEIAKPHYYKVTFDNGITTEMAPTTRGVHLRFSYPTTGDAYLVLDGYTDMSEIKIDPAKRQISGWVNNQRFVNDSKSFRNYFVVQFDKPFEDYGVWENQKDEVFPQKLDGAGKGYGAFIKFKKGSKVQAKAASSYISAEQALITLNKELGKDKNLEVTKARGQKTWNEVLNRIVVEGCTDEQMKTFYSCLFRANLFSRKFYERKENGEPYYYSPYNGKIYDGYMYTDNGFWDTFRSQFPLTNILHPTMQGRYMNALLAAQEQCGWLPSWSSPGETGGMLGNHSISLLADAWAKGIRDFDPEKALKAYAHEAMNKGPWGGANGRGFWKEYFQLGYVPYPESMGSSAQTMEYAYDDFCGYQLAKMVGNKHYQEVFARQMYNYKNVFDKSIGFMRGKGVDGKWQEPFDPLEWGGPFCEGNAWHYTWSVFHDVQGLIDLFGSDEKFTTKIDSVFTIPNIIKPGTYGGVIHEMKEMELANMGQYAHGNQPIQHMPYLYCYAGQPWKTQYWVRQIVERLYNSTEKGYPGDEDQGGMSSWYILSSLGIYAVCPGTDEYVIGSPLFKKATITMENGNKFVIEAPENSKENLYIQSATLNGRLLDKNYIHYDDIAEGGVLKFEMGSQPNKERCTSKYAAPFSLSKE
Km [1]: 2 mM | kcat [1]: 1.83 s⁻¹ | kcat/Km [2]: 1.12 M⁻¹ s⁻¹ | kcat/Km [3]: 900 M⁻¹ s⁻¹

B2: Alpha-1,2-mannosidase (BT_3990) (Bacteroides thetaiotaomicron), Q8A0N1 N601A (protein)
chain: MKRLLLIACILNCTLLSQAKDWTQYVNPLMGSQSTFELSTGNTYPAIARPWGMNFWTPQTGKMGDGWQYTYTANKIRGFKQTHQPSPWINDYGQFSIMPIVGQPVFDEEKRASWFAHKGEVATPYYYKVYLAEHDIVTEMTPTERAVLFRFTFPENDHSYVVVDAFDKGSYIKIIPEENKIIGYTTRNSGGVPENFKNYFIIEFDKPFTYKATVENGNLQENVAEQTTDHAGAIIGFKTRKGEQVNARIASSFISFEQAAANMNELGKDNIEQLAQKGKDAWNQVLGKIEVEGGNLDQYRTFYSCLYRSLLFPRKFYELDANGQPIHYSPYNGQVLPGYMFTDTGFWDTFRCLFPLLNLMYPSVNKEMQEGLINTYLESGFFPEWASPGHRGCMVGNNSASILVDAYMKGVKVDDIKTLYEGLIHGTENVHPEVSSTGRLGYEYYNKLGYVPYDVKINENAARTLEYAYDDWCIYRLAKELKRPKKEISLFAKRAMNYKNLFDKESKLMRGRNEDGTFQSPFSPLKWGDAFTEGNSWHYTWSVFHDPQGLIDLMGGKEMFVTMMDSVFAVPPIFDDSYYGQVIHEIREMTVMNMGNYAHGAQPIQHMIYLYDYAGQPWKAQYWLRQVMDRMYTPGPDGYCGDEDNGQTSAWYVFSALGFYPVCPGTDEYVMGTPLFKKATLHFENGNSLVIDAPNNSTENFYIDSMSFNGADHTKNYLRHEDLFKGGTIKVDMSNRPNLNRGTKEEDMPYSFSKE
Km [4]: 9.7 mM | kcat [4]: 0.00055 s⁻¹ | Km [5]: 3.3 mM | kcat [5]: 0.85 s⁻¹ | kcat/Km [6]: 0.05 M⁻¹ s⁻¹ | kcat/Km [7]: 6.17 M⁻¹ s⁻¹ | kcat/Km [8]: 250 M⁻¹ s⁻¹

From ChEMBL document CHEMBL1250451, “Mechanistic insights into a Ca2+-dependent family of alpha-mannosidases in a human gut symbiont” (Nat Chem Biol, 2010)
